ChEMBL document CHEMBL1926657, “Novel bioactive metabolites of dipyrone (metamizol)” (Bioorg Med Chem, 2012)
Values belong to the compound of their own block, whether it stands above or below them. Activity calls are given as the source filed them. The rule behind the calls is not given here.

Assays:
[1] = Prodrug activation in C57BL/6 mouse CSF assessed as formation of arachidonoyl-4-methylaminoantipyrin at 600 mg/kg, po administered daily measured after 48 hrs; assay type: organism-based, Cerebrospinal fluid; parameters: dose 600 mg/kg, route oral; settings: in vivo
In short: (§1)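 Dipyrone was given in the drinking water, and mice were killed on day 2 (48 h) or day 5 (120 h) under isoflurane. Tissue was extracted with diisopropyl ether/ethyl acetate 1:3, dried and taken up in acetonitrile/water 9:1. The amides were measured by LC-MS/MS on a C18 column. Semi-quantification used external calibration with 10, 100 and 1000 pg standards.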

[2] = Prodrug activation in C57BL/6 mouse CSF assessed as formation of arachidonoyl-4-methylaminoantipyrin at 600 mg/kg, po administered daily measured after 120 hrs; assay type: organism-based, Cerebrospinal fluid; parameters: dose 600 mg/kg, route oral; settings: in vivo; in short: as §1
Spleen [3] = assay: Prodrug activation in C57BL/6 mouse spleen assessed as formation of arachidonoyl-4-methylaminoantipyrin at 600 mg/kg, po administered daily measured after 48 hrs; assay type: organism-based; parameters: dose 600 mg/kg, route oral; settings: in vivo; in short: as §1
Spleen [4] = assay: Prodrug activation in C57BL/6 mouse spleen assessed as formation of arachidonoyl-4-methylaminoantipyrin at 600 mg/kg, po administered daily measured after 120 hrs; assay type: organism-based; parameters: dose 600 mg/kg, route oral; settings: in vivo; in short: as §1
[5] = Prodrug activation in C57BL/6 mouse CSF assessed as formation of arachidonoyl-4-aminoantipyrin at 600 mg/kg, po administered daily measured after 48 hrs; assay type: organism-based, Cerebrospinal fluid; parameters: dose 600 mg/kg, route oral; settings: in vivo; in short: as §1
[6] = Prodrug activation in C57BL/6 mouse CSF assessed as formation of arachidonoyl-4-aminoantipyrin at 600 mg/kg, po administered daily measured after 120 hrs; assay type: organism-based, Cerebrospinal fluid; parameters: dose 600 mg/kg, route oral; settings: in vivo; in short: as §1
Spleen [7] = assay: Prodrug activation in C57BL/6 mouse spleen assessed as formation of arachidonoyl-4-aminoantipyrin at 600 mg/kg, po administered daily measured after 48 hrs; assay type: organism-based; parameters: dose 600 mg/kg, route oral; settings: in vivo; in short: as §1
Spleen [8] = assay: Prodrug activation in C57BL/6 mouse spleen assessed as formation of arachidonoyl-4-aminoantipyrin at 600 mg/kg, po administered daily measured after 120 hrs; assay type: organism-based; parameters: dose 600 mg/kg, route oral; settings: in vivo; in short: as §1
Brain [9] = assay: Prodrug activation in FAAH wild type C57BL/6 mouse brain assessed as formation of arachidonoyl-4-methylaminoantipyrin at 600 mg/kg, po administered daily measured after 48 hrs; assay type: organism-based; parameters: dose 600 mg/kg, route oral; settings: in vivo; in short: as §1
Brain [10] = assay: Prodrug activation in FAAH wild type C57BL/6 mouse brain assessed as formation of arachidonoyl-4-aminoantipyrin at 600 mg/kg, po administered daily measured after 48 hrs; assay type: organism-based; parameters: dose 600 mg/kg, route oral; settings: in vivo; in short: as §1
Brain [11] = assay: Prodrug activation in FAAH wild type C57BL/6 mouse brain assessed as formation of arachidonoyl-4-methylaminoantipyrin at 600 mg/kg, po administered daily measured after 120 hrs; assay type: organism-based; parameters: dose 600 mg/kg, route oral; settings: in vivo; in short: as §1
Brain [12] = assay: Prodrug activation in FAAH wild type C57BL/6 mouse brain assessed as formation of arachidonoyl-4-aminoantipyrin at 600 mg/kg, po administered daily measured after 120 hrs; assay type: organism-based; parameters: dose 600 mg/kg, route oral; settings: in vivo; in short: as §1
[13] = target: T1, Transient receptor potential cation channel subfamily V member 1 (Homo sapiens, UniProt Q8NER1); assay: Agonist activity at TRPV1; assay type: functional
T1 sequence (Q8NER1 whole entry): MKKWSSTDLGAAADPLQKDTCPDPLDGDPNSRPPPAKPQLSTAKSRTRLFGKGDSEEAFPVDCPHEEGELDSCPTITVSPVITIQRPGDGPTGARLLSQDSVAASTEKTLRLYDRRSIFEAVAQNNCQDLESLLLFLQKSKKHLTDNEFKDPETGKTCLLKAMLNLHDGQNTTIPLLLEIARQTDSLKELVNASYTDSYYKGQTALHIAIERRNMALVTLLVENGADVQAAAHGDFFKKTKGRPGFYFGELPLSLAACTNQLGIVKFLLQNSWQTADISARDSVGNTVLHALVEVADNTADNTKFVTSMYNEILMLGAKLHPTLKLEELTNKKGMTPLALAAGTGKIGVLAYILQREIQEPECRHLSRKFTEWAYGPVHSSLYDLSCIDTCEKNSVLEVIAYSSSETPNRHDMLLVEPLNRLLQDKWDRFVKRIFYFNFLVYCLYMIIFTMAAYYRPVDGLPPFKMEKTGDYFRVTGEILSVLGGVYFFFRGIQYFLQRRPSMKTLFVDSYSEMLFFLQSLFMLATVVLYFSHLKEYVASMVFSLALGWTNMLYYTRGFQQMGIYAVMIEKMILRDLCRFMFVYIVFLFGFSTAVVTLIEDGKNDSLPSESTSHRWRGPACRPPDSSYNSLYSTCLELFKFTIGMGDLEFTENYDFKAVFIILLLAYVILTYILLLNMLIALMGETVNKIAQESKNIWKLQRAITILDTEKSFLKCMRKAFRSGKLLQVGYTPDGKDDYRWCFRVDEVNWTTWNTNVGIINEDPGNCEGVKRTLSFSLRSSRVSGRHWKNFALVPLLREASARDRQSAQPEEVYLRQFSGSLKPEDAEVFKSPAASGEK

Mus musculus [14] = species: Mus musculus; assay: Inhibition of COX-mediated PGE2 production in C57BL/6 mouse brain homogenate at 100 nM to 100 uM; assay type: tissue-based
In short: (§2)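 Mouse brain homogenate (20 µg) made on ice in 50 mM Tris pH 7.4 with 1 mM phenol and protease inhibitors, then incubated with inhibitor or vehicle. Reaction started with 150 µM arachidonic acid at 37°C, stopped after 5 min by acidifying to pH 2.5 with 1% formic acid. Prostanoids extracted in ethyl acetate/hexane (7:1), and PGE2 or 6-keto-PGF1α quantified by GC-MS/MS.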

Cannabinoid receptor 1 = Cannabinoid receptor 1 (Homo sapiens, UniProt P21554); assay: Displacement of [3H]CP-55940 from human recombinant CB1 receptor expressed in HEK cells; assay type: cell-based, HEK293
Cannabinoid receptor 1, sequence (P21554 whole entry): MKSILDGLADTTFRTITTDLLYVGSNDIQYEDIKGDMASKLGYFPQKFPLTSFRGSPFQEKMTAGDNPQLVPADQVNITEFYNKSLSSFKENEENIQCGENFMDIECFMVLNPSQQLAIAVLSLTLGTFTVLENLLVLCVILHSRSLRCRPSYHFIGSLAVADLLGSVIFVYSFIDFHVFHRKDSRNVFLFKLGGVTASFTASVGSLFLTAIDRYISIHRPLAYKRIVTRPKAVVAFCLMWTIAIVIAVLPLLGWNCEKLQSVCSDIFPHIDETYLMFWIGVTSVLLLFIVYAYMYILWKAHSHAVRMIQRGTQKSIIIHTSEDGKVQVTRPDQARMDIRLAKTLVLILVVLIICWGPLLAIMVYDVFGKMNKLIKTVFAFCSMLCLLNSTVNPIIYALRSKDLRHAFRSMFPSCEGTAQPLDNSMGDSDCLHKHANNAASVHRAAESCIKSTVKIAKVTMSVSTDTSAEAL

Cannabinoid receptor 2 = Cannabinoid receptor 2 (Homo sapiens, UniProt P34972); assay: Displacement of [3H]CP-55940 from human recombinant CB2 receptor expressed in HEK cells; assay type: cell-based, HEK293
Cannabinoid receptor 2, sequence (P34972 whole entry): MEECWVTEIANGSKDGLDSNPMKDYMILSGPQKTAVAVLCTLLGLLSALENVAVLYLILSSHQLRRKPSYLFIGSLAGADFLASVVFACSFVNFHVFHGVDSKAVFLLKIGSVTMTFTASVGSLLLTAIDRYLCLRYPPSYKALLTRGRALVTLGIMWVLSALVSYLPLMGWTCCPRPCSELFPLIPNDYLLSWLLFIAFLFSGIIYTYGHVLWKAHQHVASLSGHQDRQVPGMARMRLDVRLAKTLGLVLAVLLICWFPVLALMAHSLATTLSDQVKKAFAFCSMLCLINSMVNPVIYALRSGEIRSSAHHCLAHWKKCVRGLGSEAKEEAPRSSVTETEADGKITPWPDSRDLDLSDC

[15] = target: T1, Transient receptor potential cation channel subfamily V member 1; assay: Inhibition of TRPV1
[16] = (§3) Inhibition of COX-mediated PGE2 production in C57BL/6 mouse brain homogenate; assay type: tissue-based; in short: as §2
Mus musculus [17] = species: Mus musculus; assay: as §3; assay type: tissue-based; in short: as §2
[18] = (§4) Inhibition of COX-mediated 6-keto-PGF1alpha production in C57BL/6 mouse brain homogenate; assay type: tissue-based; in short: as §2
Mus musculus [19] = species: Mus musculus; assay: as §4; assay type: tissue-based; in short: as §2
Mus musculus [20] = species: Mus musculus; assay: Inhibition of PGE2 production in LPS-stimulated COX-1 knockout C57BL/6 mouse brain homogenate at 0.8 uM measured after 6 hrs; assay type: functional
In short: (§5)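 COX-1−/− or COX-2−/− mice injected i.p. with LPS 50 µg kg−1; brains taken 6 h later and homogenised in Tris pH 7.4/phenol/protease-inhibitor buffer. COX activity measured with inhibitor or vehicle: 150 µM arachidonic acid, 37°C, 5 min, formic acid stop to pH 2.5. PGE2 extracted in ethyl acetate/hexane and measured by GC-MS/MS.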

Mus musculus [21] = species: Mus musculus; assay: Inhibition of PGE2 production in LPS-stimulated COX-2 knockout C57BL/6 mouse brain homogenate at 0.4 uM measured after 6 hrs; assay type: functional; in short: as §5
Mus musculus [22] = species: Mus musculus; assay: Inhibition of PGE2 production in LPS-stimulated COX-1 knockout C57BL/6 mouse brain homogenate measured after 6 hrs; assay type: functional; settings: C57BL/6, Brain; in short: as §5
Mus musculus [23] = species: Mus musculus; assay: Inhibition of PGE2 production in LPS-stimulated COX-2 knockout C57BL/6 mouse brain homogenate measured after 6 hrs; assay type: functional; settings: C57BL/6, Brain; in short: as §5
Mus musculus [24] = species: Mus musculus; assay: Ratio of IC50 for COX-mediated PGE2 production in C57BL/6 mouse brain homogenate measured after 6 hrs in absence of FAAH inhibitor URB532 to IC50 for COX-mediated PGE2 production in C57BL/6 mouse brain homogenate measured after 6 hrs in presence of FAAH inhibitor URB532; assay type: tissue-based
[25] = Inhibition of COX-mediated PGE2 production in C57BL/6 mouse brain homogenate measured after 6 hrs in presence of FAAH inhibitor URB532; assay type: tissue-based
[26] = target: T2, Prostaglandin G/H synthase 1 (Mus musculus, UniProt P22437); assay: Inhibition of COX-1 in C57BL/6 mouse brain homogenate; assay type: tissue-based
T2 sequence (P22437 whole entry): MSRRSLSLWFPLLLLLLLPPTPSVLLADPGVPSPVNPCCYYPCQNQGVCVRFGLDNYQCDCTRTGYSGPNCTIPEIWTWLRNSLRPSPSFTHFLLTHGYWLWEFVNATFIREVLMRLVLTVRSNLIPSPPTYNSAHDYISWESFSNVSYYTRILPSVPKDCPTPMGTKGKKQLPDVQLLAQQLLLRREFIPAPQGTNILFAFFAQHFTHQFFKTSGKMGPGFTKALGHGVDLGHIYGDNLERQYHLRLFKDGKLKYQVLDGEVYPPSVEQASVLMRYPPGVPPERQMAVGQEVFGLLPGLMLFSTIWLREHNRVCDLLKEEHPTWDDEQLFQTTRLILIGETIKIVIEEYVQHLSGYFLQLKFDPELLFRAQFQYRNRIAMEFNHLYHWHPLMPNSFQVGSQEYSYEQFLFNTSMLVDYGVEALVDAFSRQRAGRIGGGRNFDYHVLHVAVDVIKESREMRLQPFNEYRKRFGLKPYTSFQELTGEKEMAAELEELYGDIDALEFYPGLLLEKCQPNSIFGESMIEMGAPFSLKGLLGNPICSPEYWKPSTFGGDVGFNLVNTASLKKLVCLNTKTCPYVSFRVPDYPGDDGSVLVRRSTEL
In short: (§6)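 Brain homogenate from C57BL/6 mice was prepared on ice in 50 mM Tris pH 7.4 with 1 mM phenol and protease inhibitors. 20 µg of homogenate was incubated with inhibitor or vehicle. The reaction was started with 150 µM arachidonic acid at 37°C and stopped after 5 min with formic acid to pH 2.5. Prostanoids were extracted with ethyl acetate/hexane 7:1. PGE2 and 6-keto-PGF1α were measured by GC-MS/MS, and IC50 was determined.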

[27] = target: T3, Prostaglandin G/H synthase 2 (Mus musculus, UniProt Q05769); assay: Inhibition of COX-2 in C57BL/6 mouse brain homogenate; assay type: tissue-based; in short: as §6
T3 sequence (Q05769 whole entry): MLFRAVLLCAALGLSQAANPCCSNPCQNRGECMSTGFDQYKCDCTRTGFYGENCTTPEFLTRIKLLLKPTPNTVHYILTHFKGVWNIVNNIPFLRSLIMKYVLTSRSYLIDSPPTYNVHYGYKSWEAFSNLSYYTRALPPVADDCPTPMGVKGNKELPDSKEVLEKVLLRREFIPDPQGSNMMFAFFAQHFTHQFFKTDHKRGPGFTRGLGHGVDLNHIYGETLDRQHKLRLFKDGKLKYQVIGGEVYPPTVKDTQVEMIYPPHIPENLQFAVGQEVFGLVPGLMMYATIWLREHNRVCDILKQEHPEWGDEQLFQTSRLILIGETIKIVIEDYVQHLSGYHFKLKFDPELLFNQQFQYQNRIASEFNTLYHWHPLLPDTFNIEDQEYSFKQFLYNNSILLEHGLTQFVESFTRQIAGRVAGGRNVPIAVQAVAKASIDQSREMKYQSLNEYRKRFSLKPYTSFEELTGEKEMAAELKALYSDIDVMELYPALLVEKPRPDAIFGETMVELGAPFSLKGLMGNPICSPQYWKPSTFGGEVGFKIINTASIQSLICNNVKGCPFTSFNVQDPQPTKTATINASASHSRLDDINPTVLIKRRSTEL

Drug metabolism [1]: Active | Drug metabolism [2]: Active | Drug metabolism (Spleen [3]): Active | Drug metabolism (Spleen [4]): Active | Drug metabolism [5]: Active | Drug metabolism [6]: Active | Drug metabolism (Spleen [7]): Active | Drug metabolism (Spleen [8]): Active | Drug metabolism (Brain [9]): Active | Drug metabolism (Brain [10]): Active | Drug metabolism (Brain [11]): Active | Drug metabolism (Brain [12]): Active
Structure (SMILES): Cc1c(N(C)CS(=O)(=O)[O-])c(=O)n(-c2ccccc2)n1C.[Na+] [DIPYRONE SODIUM]

Structure (SMILES): CCCCC/C=C\C/C=C\C/C=C\C/C=C\CCCC(=O)Nc1ccc(O)cc1
EC50 [13]: 26 nM

Structure (SMILES): CCCCC/C=C\C/C=C\C/C=C\C/C=C\CCCC(=O)Nc1c(C)n(C)n(-c2ccccc2)c1=O
inhibition (Mus musculus [14]): inactive | Ki (Cannabinoid receptor 1): 2.9 µM | Ki (Cannabinoid receptor 2): 5.4 µM | inhibition [15]: inactive

Structure (SMILES): CCCCC/C=C\C/C=C\C/C=C\C/C=C\CCCC(=O)N(C)c1c(C)n(C)n(-c2ccccc2)c1=O
IC50 [16]: 13.2 µM | inhibition (Mus musculus [17]): Dose-dependent effect | IC50 [18]: 5.2 µM | inhibition (Mus musculus [19]): Dose-dependent effect | inhibition (Mus musculus [20]): Active | inhibition (Mus musculus [21]): 30% | IC50 (Mus musculus [22]): 355 nM | IC50 (Mus musculus [23]): 107 nM | Ki (Cannabinoid receptor 1): 7.8 µM | Ki (Cannabinoid receptor 2): 3 µM | Ratio IC50 (Mus musculus [24]): > 200 | IC50 [25]: 58 nM

IC50 [26]: 1 mM | IC50 [27]: 1 mM
Structure (SMILES): Cc1c(N)c(=O)n(-c2ccccc2)n1C [AMPYRONE]
